From ChEMBL document CHEMBL6134793, “Synthesis and structure-activity study of the antimicrobial lipopeptide brevibacillin” (RSC Med Chem, 2024)
≈ marks a conversion by molar mass, not a printed value. Calls of active or inactive are those of the source. The calls are words filed in the database; no cut-off is given here.

Assays:
Enterococcus faecalis = assay: Antimicrobial activity against Enterococcus faecalis ATCC 29212 assessed as growth inhibition by microdilution assay; type: functional
Method in brief: (§1)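 Twofold serial microdilution of peptide (stocks 2 mg mL−1, diluted to 512 μg mL−1 in water with 10% DMSO) in strain medium, about 1 × 10^4 cfu per well. Media: TSB 20 h 37 °C (S. aureus, L. monocytogenes, B. subtilis, E. faecalis); LB 20 h 37 °C (P. aeruginosa, S. enterica, E. coli); Brucella 48 h 37 °C (C. coli). A595 read; MIC = lowest concentration with no visible growth; triplicate.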

Clostridium perfringens = assay: Antimicrobial activity against Clostridium perfringens ATCC 3628 assessed as growth inhibition by microdilution assay; type: functional
Method in brief: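 Broth microdilution: twofold serial peptide dilutions in reinforced clostridial medium (RCM), seeded with about 1 × 10^4 cfu per well, incubated 20 h at 37 °C. Working solution 512 μg mL−1 made from a 2 mg mL−1 stock in water with 10% DMSO. Growth read as absorbance at 595 nm. MIC taken as the lowest concentration giving complete inhibition of visible growth; run in triplicate.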

[1] = Hemolytic activity in human erythrocytes assessed as fold decrease at 256 ug/ml measured after 1 hr by absorbance based assay relative to brevibacillin; type: toxicity, cell-based; settings: erythrocyte, dose 256 µg/ml
Method in brief: (§2)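 Washed human donor erythrocytes at 1% hematocrit in PBS pH 7.4 exposed to twofold peptide dilutions (final 2–256 μg mL−1, up to 1% DMSO) for 1 h at 37 °C. After centrifugation, supernatant A405 read. % hemolysis relative to PBS (0%) and 1% Triton X-100 (100%). Triplicate; mean ± SEM.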

Staphylococcus aureus [2] = assay: Bacteriostatic activity against Staphylococcus aureus ATCC 6538 assessed as MBC/MIC ratio by microdilution assay; type: functional
Method in brief: (§3)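 MIC wells showing complete inhibition were sampled, 10 μL spread on agar and incubated 48 h under strain conditions; MBC = lowest concentration giving no growth on agar. MIC by broth microdilution (TSB 20 h 37 °C for S. aureus; Brucella 48 h 37 °C for C. coli). Triplicate.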

[3] = Cytotoxicity against human Caco-2 cells assessed as inhibition of cell viability incubated for 48 hrs by Cell Titer GLO assay; type: toxicity, cell-based
Method in brief: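 Caco-2 cells in DMEM with 10% FCS, seeded 25 000 per well, adhered overnight, then given peptide at 2–256 μg mL−1 in complete medium for 48 h at 37 °C, 5% CO2. Controls: cisplatin 125 μM; 0.1% DMSO medium. Viability by ATP luminescence (CellTiter-Glo) versus untreated cells; IC50 from dose–response; mean ± SEM of at least three independent experiments.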

[4] = Hemolytic activity in human erythrocytes at 128 ug/ml measured after 1 hr by absorbance based assay relative to control; type: toxicity, cell-based, Erythrocyte; settings: at 128 µg/mL, read-out: Activity; method in brief: as §2
Staphylococcus aureus [5] = assay: Antimicrobial activity against Staphylococcus aureus ATCC 6538 assessed as growth inhibition by microdilution assay; type: functional; method in brief: as §1
[6] = Antimicrobial activity against Salmonella enterica serovar Newport ATCC 6962 assessed as growth inhibition by microdilution assay; type: functional, Salmonella enterica subsp. enterica serovar Newport; method in brief: as §1
Pseudomonas aeruginosa [7] = assay: Antimicrobial activity against Pseudomonas aeruginosa ATCC […] assessed as diameter of growth inhibition at 128 ug/ml by radial diffusion assay; type: functional; settings: dose 128 µg/ml
Method in brief: (§4)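 Agar well diffusion. Overnight cultures inoculated at 1% into 0.75% soft agar (TSB for S. aureus, LB for P. aeruginosa). Each well received 80 μL of peptide at 128 μg mL−1 in water with 10% DMSO; 10% DMSO served as negative control. Inhibition zone diameter scored after strain-specific incubation.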

Escherichia coli = assay: Antimicrobial activity against Escherichia coli ATCC 25922 assessed as growth inhibition by microdilution assay; type: functional; method in brief: as §1
Bacillus subtilis = assay: Antimicrobial activity against Bacillus subtilis ATCC 23957 assessed as growth inhibition by microdilution assay; type: functional; method in brief: as §1
Staphylococcus aureus [8] = assay: Antimicrobial activity against Staphylococcus aureus ATCC 6538 assessed as diameter of growth inhibition at 128 ug/ml by radial diffusion assay; type: functional; settings: dose 128 µg/ml; method in brief: as §4
Pseudomonas aeruginosa [9] = assay: Antimicrobial activity against Pseudomonas aeruginosa ATCC […] assessed as growth inhibition by microdilution assay; type: functional; method in brief: as §1
Campylobacter coli [10] = assay: Antimicrobial activity against Campylobacter coli ATCC 33559 assessed as growth inhibition by microdilution assay; type: functional; method in brief: as §1
Listeria monocytogenes = assay: Antimicrobial activity against Listeria monocytogenes ATCC 19111 assessed as growth inhibition by microdilution assay; type: functional; method in brief: as §1
Staphylococcus aureus [11] = assay: Antimicrobial activity against Staphylococcus aureus ATCC 6538 assessed as growth inhibition at 128 ug/ml by radial diffusion assay; type: functional, organism-based; settings: dose 128.0 µg/ml; method in brief: as §4
Pseudomonas aeruginosa [12] = assay: Antimicrobial activity against Pseudomonas aeruginosa ATCC […] assessed as growth inhibition at 128 ug/ml by radial diffusion assay; type: functional, organism-based; settings: dose 128.0 µg/ml; method in brief: as §4
[13] = Hemolytic activity in human erythrocytes at 128 to 256 ug/ml measured after 1 hr by absorbance based assay; type: toxicity, cell-based; settings: erythrocyte, dose 128-256 µg/ml; method in brief: as §2
[14] = Hemolytic activity in human erythrocytes at 256 ug/ml measured after 1 hr by absorbance based assay relative to control; type: toxicity, cell-based, Erythrocyte; settings: at 256 µg/mL, read-out: Activity; method in brief: as §2
Campylobacter coli [15] = assay: Bacteriostatic activity against Campylobacter coli ATCC 33559 assessed as MBC/MIC ratio by microdilution assay; type: functional; method in brief: as §3
Staphylococcus aureus [16] = assay: Bactericidal activity against Staphylococcus aureus ATCC 6538 measured after 48 hrs by microdilution assay; type: functional, organism-based; method in brief: as §3
Campylobacter coli [17] = assay: Bacteriostatic activity against Campylobacter coli ATCC 33559 measured after 48 hrs by microdilution assay; type: functional, organism-based; method in brief: as §3

Row | SMILES | MIC (Enterococcus faecalis) | MIC (Clostridium perfringens) | IC50 at 48 h [3] | hemolysis at 1 h, 128 ug/ml [4] | MIC (Staphylococcus aureus [5]) | MIC [6] | MIC (Escherichia coli) | MIC (Bacillus subtilis) | MIC (Pseudomonas aeruginosa [9]) | MIC (Campylobacter coli [10]) | MIC (Listeria monocytogenes) | growth inhibition (qualitative call) (Staphylococcus aureus [11]) | growth inhibition (qualitative call) (Pseudomonas aeruginosa [12]) | hemolysis at 1 h, 256 ug/ml [14] | further results
1 | C/C=C(/NC(=O)[C@@H](O)[C@@H](C)CC)C(=O)N[C@@H](CC(C)C)C(=O)N[C@H](CCCN)C(=O)N[C@H](C(=O)N[C@H](C(=O)N[C@H](C(=O)N[C@H](CCCCN)C(=O)N[C@H](C(=O)N[C@H](C(=O)N[C@@H](CCCCN)C(=O)N[C@H](Cc1ccc(O)cc1)C(=O)N[C@@H](CC(C)C)C(=O)N[C@H](CO)C(C)C)C(C)C)C(C)C)C(C)C)C(C)C)C(C)C | 32 µg/mL | 16 µg/mL | 87.5 µg/mL (≈ 56.2 µM) | 0.65% | 4 µg/mL | > 128 µg/mL | 64 µg/mL | 8 µg/mL | 4 µg/mL | 32 µg/mL | 4 µg/mL |  |  |  | fold change (FC) [1]: 25; Ratio (Staphylococcus aureus [2]): 8; Activity (Pseudomonas aeruginosa [7]): 12 mm; Activity (Staphylococcus aureus [8]): 11 mm
2 | C/C=C(/NC(=O)[C@@H](O)[C@@H](C)CC)C(=O)N[C@@H](CC(C)C)C(=O)N[C@H](CCCN)C(=O)N[C@H](C(=O)N[C@H](C(=O)N[C@H](C(=O)N[C@H](CCCCN)C(=O)N[C@H](C(=O)N[C@H](C(=O)N[C@@H](CCCCN)C(=O)N[C@H](Cc1ccc(O)cc1)C(=O)N[C@@H](CC(C)C)C(=O)N[C@H](C(=O)O)C(C)C)C(C)C)C(C)C)C(C)C)[C@@H](C)CC)[C@@H](C)CC | > 128 µg/mL | > 128 µg/mL | > 256 µg/mL |  | > 128 µg/mL | > 128 µg/mL | > 128 µg/mL | > 128 µg/mL | > 128 µg/mL | 32 µg/mL | 128 µg/mL | inactive | inactive |  | Activity [13]: Non-toxic
3 | CC[C@@H](NC(=O)[C@@H](O)[C@@H](C)CC)C(=O)N[C@@H](CC(C)C)C(=O)N[C@H](CCCN)C(=O)N[C@H](C(=O)N[C@H](C(=O)N[C@H](C(=O)N[C@H](CCCCN)C(=O)N[C@H](C(=O)N[C@H](C(=O)N[C@@H](CCCCN)C(=O)N[C@H](Cc1ccc(O)cc1)C(=O)N[C@@H](CC(C)C)C(=O)N[C@H](CO)C(C)C)C(C)C)C(C)C)C(C)C)C(C)C)C(C)C | > 128 µg/mL | 8 µg/mL | 32.4 µg/mL (≈ 20.8 µM) | 1.2% | 2 µg/mL | > 128 µg/mL | 64 µg/mL | 4 µg/mL | 2 µg/mL | 16 µg/mL | 4 µg/mL | Not active; Exhibited Small Decrease In Activity | Not active; Exhibited Small Decrease In Activity | 4.2% | 
4 | CC[C@H](NC(=O)[C@@H](O)[C@@H](C)CC)C(=O)N[C@@H](CC(C)C)C(=O)N[C@H](CCCN)C(=O)N[C@H](C(=O)N[C@H](C(=O)N[C@H](C(=O)N[C@H](CCCCN)C(=O)N[C@H](C(=O)N[C@H](C(=O)N[C@@H](CCCCN)C(=O)N[C@H](Cc1ccc(O)cc1)C(=O)N[C@@H](CC(C)C)C(=O)N[C@H](CO)C(C)C)C(C)C)C(C)C)C(C)C)[C@@H](C)CC)[C@@H](C)CC | 2 µg/mL | 2 µg/mL | 10 µg/mL (≈ 6.3 µM) | 15.5% | 1 µg/mL | > 128 µg/mL | > 128 µg/mL | 1 µg/mL | 1 µg/mL | 4 µg/mL | 0.5 µg/mL | Not active; Exhibited Small Decrease In Activity | Not active; Exhibited Small Decrease In Activity | 58.7% | Ratio (Campylobacter coli [15]): 8
5 | CC[C@H](NC(=O)[C@@H](NC(C)=O)[C@@H](C)CC)C(=O)N[C@@H](CC(C)C)C(=O)N[C@H](CCCN)C(=O)N[C@H](C(=O)N[C@H](C(=O)N[C@H](C(=O)N[C@H](CCCCN)C(=O)N[C@H](C(=O)N[C@H](C(=O)N[C@@H](CCCCN)C(=O)N[C@H](Cc1ccc(O)cc1)C(=O)N[C@@H](CC(C)C)C(=O)N[C@H](C(N)=O)C(C)C)C(C)C)C(C)C)C(C)C)[C@@H](C)CC)[C@@H](C)CC | > 128 µg/mL | > 128 µg/mL | 14.9 µg/mL (≈ 9.08 µM) | 23.3% | > 128 µg/mL | > 128 µg/mL | > 128 µg/mL | > 128 µg/mL | > 128 µg/mL | > 128 µg/mL | > 128 µg/mL | inactive | inactive | 38.2% | 
6 | C/C=C(/NC(=O)[C@@H](O)[C@@H](C)CC)C(=O)N[C@@H](CC(C)C)C(=O)N[C@H](CCCN)C(=O)N[C@H](C(=O)N[C@H](C(=O)N[C@H](C(=O)N[C@H](CCCCN)C(=O)N[C@H](C(=O)N[C@H](C(=O)N[C@@H](CCCCN)C(=O)N[C@H](Cc1ccc(O)cc1)C(=O)N[C@@H](CC(C)C)C(=O)N[C@H](CO)C(C)C)C(C)C)C(C)C)C(C)C)[C@@H](C)CC)[C@@H](C)CC | 4 µg/mL | 4 µg/mL | 10.9 µg/mL (≈ 6.88 µM) | 9.6% | 2 µg/mL | 64 µg/mL | 32 µg/mL | 1 µg/mL | 1 µg/mL | 8 µg/mL | 2 µg/mL | Active | Active | 25.2% | Activity (Staphylococcus aureus [16]): Active; Activity (Campylobacter coli [17]): Active
